“And” between values parts separate entries of the source, which are not always exact repeats. Equal entries are not always repeated. The campaign covered roughly 350,000 compounds. About 300 (0.086%) were called active. The list comes from a sample in which actives are over-represented; it also holds similar structures and randomly drawn compounds. Values without a mark were called inactive.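 How the source made its calls: active means mean inhibition across replicates of 30% or more, regardless of how many single replicates reach that level; inconclusive means mean under 30% yet at least half of replicates reach 30%; inactive means the rest.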
Assay: inhibitors of fibronectin matrix deposition, primary screen, AH1F cells, Alexa488-fibronectin fluorescence, plate reader (AID 743247);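 further: positive control wells lacked labelled fibronectin entirely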
Settings: AH1F fibroblasts, overnight, at 12.6 µM, active compounds read high
In short: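 Material – AH1F fibroblast monolayer, labelled fibronectin deposition · Reagent – labelled fibronectin 24 nM · Timing – 1 h adhesion, overnight exposure · Measured by – fluorescence at 485 nm excitation, 525 nm emission · Read-out – inhibition of fibronectin deposition signal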

Going from `CC(=O)N(C)C[C@@H]1Oc2ccc(N)cc2CC(=O)N(C)C[C@H]1C` to `CNC[C@@H]1Oc2ccc(N(C)C)cc2CC(=O)N(C)C[C@@H]1C`, the inhibition rises from -1.05% to 2.18%.

Going from `C[C@H](CO)N1C[C@H](C)[C@H](CN(C)Cc2ccc(C(F)(F)F)cc2)OCCCC[C@H](C)Oc2ccc(NS(=O)(=O)c3ccc(Cl)cc3)cc2C1=O` to `C[C@@H]1CCCCO[C@H](CN(C)C)[C@H](C)CN([C@@H](C)CO)C(=O)c2cc(NS(=O)(=O)c3cn(C)cn3)ccc2O1`, the inhibition rises from -21% to -0.203%.

Going from `CCC(=O)N1CC2(C1)[C@@H](c1ccccc1)[C@H](CO)N2CC1CCOCC1` to `CC(=O)N1C[C@@H]2C(c3ccccc3)[C@@H](C1)N2C(=O)NC(C)C` (some centres undefined), the inhibition falls from -2.08% to -6.49%.

First: CN1c2ccc(-c3cccc(C#N)c3)cc2[C@@H]2[C@@H](CCN2C(=O)NC2CCCCC2)[C@@H]1CO
Second: O=C(C1CCC1)N1CC[C@H]2[C@H](CO)Nc3ccc(-c4cccc(F)c4)cc3[C@H]21
The inhibition of the first is higher: -3.13% for the first, -4.67% for the second.

First: COc1ccc(NC(=O)N2C[C@H](O)COC[C@H]3O[C@@H](CC(=O)N4CCN(C)CC4)CC[C@@H]32)cc1
Second: COc1ccc(S(=O)(=O)N2C[C@@H](O)COC[C@H]3O[C@@H](CC(=O)NCCN4CCCCC4)CC[C@@H]32)cc1
The inhibition of the first is higher: -2.89% for the first, -7.51% for the second.

Going from `CC[C@H]1CC=CC[C@@H](C)Oc2ccccc2C(=O)N(C)[C@H](Cc2ccccc2)C(=O)N1` (mixture of isomers) to `C[C@@H]1CC=CC[C@@H](c2ccccc2)NC(=O)[C@@H](Cc2ccccc2)N(C)C(=O)c2ccccc2O1` (mixture of isomers), the inhibition rises from 0.881% to 15.9%.

Compared with `COc1ccccc1NC(=O)N1[C@@H]2CNC[C@H]1C2c1ccc(-c2ccccc2C)cc1` (some centres undefined), `COc1ccc(-c2ccccc2[C@H]2[C@@H](CO)N(C(=O)c3cccnc3)[C@H]2C#N)cc1` is higher in inhibition: -3.3% for the first, 0.791% for the second.

Going from `CCCN1C[C@@H](C)[C@@H](OC)CN(C)C(=O)c2cc(NC(=O)Nc3cccc(F)c3)ccc2OC[C@@H]1C` to `COc1cccc(NC(=O)Nc2ccc3c(c2)OC[C@@H](C)NC[C@@H](C)[C@H](OC)CN(C)C3=O)c1`, the inhibition rises from -5.97% to -4.31%.

Going from `C[C@H]1CN(C)C(=O)c2cccc(N(C)C)c2O[C@@H]1CN(C)C` to `CNC[C@H]1Oc2ccccc2CC(=O)N(C)C[C@H]1C`, the inhibition rises from -26.9% to -0.894%.

Compared with `O=C(C1CCCCC1)N1CC(=O)N2[C@H](CO)[C@H](c3ccc(-c4ccccc4F)cc3)[C@H]2C1`, `O=C(c1cnccn1)N1CC(=O)N2[C@H](C1)[C@@H](c1ccc(C#CC3CCCC3)cc1)[C@@H]2CO` is higher in inhibition: -7.64% for the first, 0.368% for the second.

Going from `O=C1N[C@H](c2ccccc2)COCc2cn(nn2)CC[C@H]1Cc1cccc(Cl)c1` to `O=C1NCCOCc2cn(nn2)CC[C@@H]1Cc1ccccc1`, the inhibition falls from -1.96% to -3.44%.

Compared with `COc1ccc2c3c([nH]c2c1)[C@@H](CO)N(Cc1ccccc1)CC31CCN(Cc2cncnc2)CC1`, `COc1ccc2c3c(n(C)c2c1)[C@H](CO)N(Cc1ccc(F)cc1)CC31CCN(C)CC1` is higher in inhibition: -11.5% for the first, 8.27% for the second.

Compared with `CCCNC(=O)Nc1ccc2c(c1)C(=O)N(C)[C@H]1CC[C@H](CC(=O)NC3CCC3)O[C@H]1CO2`, `COc1cccc(C(=O)Nc2ccc3c(c2)C(=O)N(C)[C@H]2CC[C@@H](CC(=O)N[C@H](C)c4ccccc4)O[C@H]2CO3)c1` is higher in inhibition: -3.4% for the first, 1.83% for the second.

Going from `CN(C)CC(=O)N[C@@H]1CC[C@H](CCn2cc(C3CCCC3)nn2)O[C@H]1CO` to `CCCN1[C@H](CO)[C@H](c2ccc(C#CC3CCCCC3)cc2)[C@@H]1CNC(=O)C1CC1`, the inhibition falls from 5.53% to -11.7%.

Compared with `CC(C)NC(=O)Nc1cccc2c1O[C@H](CN(C)Cc1ccc3c(c1)OCO3)[C@H](C)CN([C@H](C)CO)C2=O`, `COc1ccc(S(=O)(=O)N(C)C[C@@H]2Oc3ccc(NC(=O)Nc4cccc5ccccc45)cc3C(=O)N([C@H](C)CO)C[C@H]2C)cc1` is higher in inhibition: 7.48% for the first, 9.82% for the second.

Going from `COc1ccc2c3c(n(C)c2c1)[C@H](CO)N(C)CC31CN(S(=O)(=O)c2cccc(C)c2)C1` to `COc1ccc2c3c(n(C)c2c1)[C@H](CO)N(C(C)=O)CC31CN(Cc2ccc(Cl)cc2)C1`, the inhibition falls from 11.9% to 9.57%.

Going from `O=C1C[C@@H](c2ccccc2)C(=O)N[C@H](c2ccc(F)cc2)C/C=C\CCN1` to `Cc1cccc(NC(=O)c2nc(S(=O)(=O)Cc3ccccc3)ncc2Cl)c1`, the inhibition rises from -8.29% to 20.9%.

Going from `C/C=C/c1ccc2c(c1)O[C@H](CN(C)C(=O)Nc1ccc(OC)cc1)[C@@H](C)CN([C@H](C)CO)S2(=O)=O` to `CO[C@H]1CN(C)C(=O)c2ccc(NC(C)=O)cc2OC[C@@H](C)N(C(=O)c2ccncc2)C[C@@H]1C`, the inhibition falls from 9.72% to -5.05%.

First: Cc1ccc(CS(=O)(=O)c2ncc(Cl)c(C(=O)Nc3nnc(C)s3)n2)cc1
Second: CN(C)C(=O)C[C@H]1C[C@H]2c3cc(NC(=O)Nc4ccccc4F)ccc3O[C@H]2[C@@H](CO)O1
The inhibition of the first is higher: 0.254% for the first, -8.8% for the second.

Going from `CS(=O)(=O)Nc1ccc2c(c1)[C@H]1C[C@@H](CC(=O)N3CCOCC3)O[C@@H](CO)[C@H]1O2` to `O=C(CCN1CCN(C/C=C/c2ccccc2)CC1)Nc1ccccc1Cl`, the inhibition rises from -0.107% to 15.1%.

Molecule `NC(=O)C1(Nc2ccccc2Cl)CCCC1` has an inhibition of -0.504%.

In the case of `Cc1cccc(CS(=O)(=O)c2ncc(Cl)c(C(=O)Nc3ccc(F)cc3)n2)c1`, the inhibition is reported as 34.8% (active).
With `O=C(Nc1ccc(C(F)(F)F)cc1)N1[C@@H]2CNC[C@H]1C2c1ccc(-c2ccncc2)cc1` (some centres undefined) the inhibition was -4.68% and -6.18%.
For `O=C(Nc1ccccc1Cl)/C(Cl)=C(\Cl)S(=O)c1ccccc1` (centres undefined), the inhibition was 41.6% (active).
